Test results as given in ChEMBL document CHEMBL1122702, “Radiohalogen-labeled imaging agents. 3. Compounds for measurement of brain blood flow by emission tomography” (J Med Chem, 1984).

Organism: Rattus norvegicus
Assay: Ratio of distribution of the [131I]-labeled compound at 5 min in rat lung over uptake in blood
Type: ADME, organism-based
Conditions: other tissue
Summary of the method: (§1)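 Male Sprague-Dawley rats (200–300 g, fed ad libitum), ether-anesthetized, got a tail-vein bolus of 0.2 mL saline containing 10–20 μCi 131I compound and were decapitated at the stated time. Organs were weighed and gamma-counted against a serially diluted external standard. Organ/blood ratio was calculated from % dose per gram of organ. Animal numbers per time point were 1–4.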
Work on COc1cc(CC(C)N(C)C(C)C)c(OC)cc1I (stereo not given) yielded a Ratio of 1.1.

Organism: Rattus norvegicus
Assay: Ratio of distribution of the [131I]-labeled compound at 30 min in rat brain over uptake in blood
Type: ADME, organism-based
Conditions: 0.5 h
Summary of the method: as §1
COc1cc(CC(C)N(C)C(C)C)c(OC)cc1I (stereo not given) was tested, and the Ratio was 0.09.

Organism: Rattus norvegicus
Assay: Ratio of distribution of the [131I]-labeled compound at 30 min in rat heart over uptake in blood
Type: ADME, organism-based
Conditions: other tissue, 0.5 h
Summary of the method: as §1
COc1cc(CC(C)N(C)C(C)C)c(OC)cc1I (stereo not given) showed a Ratio of 0.36.

Organism: Rattus norvegicus
Assay: The distribution of the 131 I-labeled compound at 30 min was evaluated in rat lung as Percent of injected dose per gram in the organ
Type: ADME, organism-based
Conditions: in vivo, 0.5 h
Summary of the method: (§2)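 Male Sprague-Dawley rats (200–300 g, free access to food and water), lightly ether-anesthetized and restrained, received a 0.2 mL saline tail-vein bolus of 10–20 μCi 131I-labeled compound. They were decapitated at the stated time, and organs were excised, weighed and gamma-counted. Percent injected dose was determined against a calibrated external standard made by serial dilution of the injectate. n = 1–4 rats.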
In the case of COc1cc(CC(C)N(C)C(C)C)c(OC)cc1I (stereo not given), the Dose is reported as 0.38%.

Organism: Rattus norvegicus
Assay: The distribution of the 131 I-labeled compound at 30 min was evaluated in rat kidney as Percent of injected dose per gram in the organ
Type: ADME, organism-based
Conditions: in vivo, 0.5 h
Summary of the method: as §2
For COc1cc(CC(C)N(C)C(C)C)c(OC)cc1I (stereo not given), the Dose was 0.38%.

Organism: Rattus norvegicus
Assay: The distribution of the 131 I-labeled compound at 5 min was evaluated in rat liver as Percent of injected dose in the total organ
Type: ADME, organism-based
Conditions: in vivo
Summary of the method: as §2
With COc1cc(CC(C)N(C)C(C)C)c(OC)cc1I (stereo not given) the Dose was 10%.

Organism: Rattus norvegicus
Assay: The distribution of the 131 I-labeled compound at 30 min was evaluated in rat liver as Percent of injected dose in the total organ
Type: ADME, organism-based
Conditions: in vivo, 0.5 h
Summary of the method: as §2
Compound COc1cc(CC(C)N(C)C(C)C)c(OC)cc1I (stereo not given) has a Dose of 4.6%.

Organism: Rattus norvegicus
Assay: Ratio of distribution of the [131I]-labeled compound at 30 min in rat kidney over uptake in blood
Type: ADME, organism-based
Conditions: other tissue, 0.5 h
Summary of the method: as §1
For COc1cc(CC(C)N(C)C(C)C)c(OC)cc1I (stereo not given), the Ratio was 0.72.

Organism: Rattus norvegicus
Assay: Ratio of distribution of the [131I]-labeled compound at 5 min in rat kidney over uptake in blood
Type: ADME, organism-based
Conditions: other tissue
Summary of the method: as §1
COc1cc(CC(C)N(C)C(C)C)c(OC)cc1I (stereo not given) gave a Ratio of 1.1.

Organism: Rattus norvegicus
Assay: The distribution of the 131 I-labeled compound at 5 min was evaluated in rat heart as Percent of injected dose per gram in the organ
Type: ADME, organism-based
Conditions: in vivo
Summary of the method: as §2
COc1cc(CC(C)N(C)C(C)C)c(OC)cc1I (stereo not given) showed a Dose of 0.34%.

Organism: Rattus norvegicus
Assay: Ratio of distribution of the [131I]-labeled compound at 5 min in rat liver over uptake in blood
Type: ADME, organism-based
Conditions: other tissue
Summary of the method: as §1
COc1cc(CC(C)N(C)C(C)C)c(OC)cc1I (stereo not given) was tested, and the Ratio was 1.6.

Organism: Rattus norvegicus
Assay: The distribution of the 131 I-labeled compound at 30 min was evaluated in rat kidney as Percent of injected dose in the total organ
Type: ADME, organism-based
Conditions: in vivo, 0.5 h
Summary of the method: as §2
With COc1cc(CC(C)N(C)C(C)C)c(OC)cc1I (stereo not given) the Dose was 1.1%.

Organism: Rattus norvegicus
Assay: The distribution of the 131 I-labeled compound at 30 min was evaluated in rat heart as Percent of injected dose in the total organ
Type: ADME, organism-based
Conditions: in vivo, 0.5 h
Summary of the method: as §2
Compound COc1cc(CC(C)N(C)C(C)C)c(OC)cc1I (stereo not given) has a Dose of 0.24%.

Organism: Rattus norvegicus
Assay: The distribution of the 131 I-labeled compound at 5 min was evaluated in rat blood as Percent of injected dose per gram in the organ
Type: ADME, organism-based
Conditions: in vivo
Summary of the method: as §2
Work on COc1cc(CC(C)N(C)C(C)C)c(OC)cc1I (stereo not given) yielded a Dose of 0.5%.

Organism: Rattus norvegicus
Assay: The distribution of the 131 I-labeled compound at 30 min was evaluated in rat blood as Percent of injected dose per gram in the organ
Type: ADME, organism-based
Conditions: in vivo, 0.5 h
Summary of the method: as §2
COc1cc(CC(C)N(C)C(C)C)c(OC)cc1I (stereo not given) showed a Dose of 0.53%.

Organism: Rattus norvegicus
Assay: The distribution of the 131 I-labeled compound at 5 min was evaluated in rat brain as Percent of injected dose per gram in the organ
Type: ADME, organism-based
Conditions: in vivo
Summary of the method: as §2
With COc1cc(CC(C)N(C)C(C)C)c(OC)cc1I (stereo not given) the Dose was 0.12%.

Organism: Rattus norvegicus
Assay: Ratio of distribution of the [131I]-labeled compound at 30 min in rat lung over uptake in blood
Type: ADME, organism-based
Conditions: other tissue, 0.5 h
Summary of the method: as §1
Compound COc1cc(CC(C)N(C)C(C)C)c(OC)cc1I (stereo not given) has a Ratio of 0.72.

Organism: Rattus norvegicus
Assay: The distribution of the 131 I-labeled compound at 30 min was evaluated in rat heart as Percent of injected dose per gram in the organ
Type: ADME, organism-based
Conditions: in vivo, 0.5 h
Summary of the method: as §2
In the case of COc1cc(CC(C)N(C)C(C)C)c(OC)cc1I (stereo not given), the Dose is reported as 0.19%.

Organism: Rattus norvegicus
Assay: The distribution of the 131 I-labeled compound at 5 min was evaluated in rat liver as Percent of injected dose per gram in the organ
Type: ADME, organism-based
Conditions: in vivo
Summary of the method: as §2
COc1cc(CC(C)N(C)C(C)C)c(OC)cc1I (stereo not given) showed a Dose of 0.76%.

Organism: Rattus norvegicus
Assay: Ratio of distribution of the [131I]-labeled compound at 5 min in rat brain over uptake in blood
Type: ADME, organism-based
Conditions: not given
Summary of the method: as §1
For COc1cc(CC(C)N(C)C(C)C)c(OC)cc1I (stereo not given), the Ratio was 0.24.

Organism: Rattus norvegicus
Assay: Ratio of distribution of the [131I]-labeled compound at 30 min in rat liver over uptake in blood
Type: ADME, organism-based
Conditions: other tissue, 0.5 h
Summary of the method: as §1
Work on COc1cc(CC(C)N(C)C(C)C)c(OC)cc1I (stereo not given) yielded a Ratio of 0.6.

Organism: Rattus norvegicus
Assay: Ratio of distribution of the [131I]-labeled compound at 5 min in rat heart over uptake in blood
Type: ADME, organism-based
Conditions: other tissue
Summary of the method: as §1
COc1cc(CC(C)N(C)C(C)C)c(OC)cc1I (stereo not given) showed a Ratio of 0.68.

Organism: Rattus norvegicus
Assay: The distribution of the 131 I-labeled compound at 30 min was evaluated in rat brain as Percent of injected dose per gram in the organ
Type: ADME, organism-based
Conditions: in vivo, 0.5 h
Summary of the method: as §2
COc1cc(CC(C)N(C)C(C)C)c(OC)cc1I (stereo not given) gave a Dose of 0.05%.

Organism: Rattus norvegicus
Assay: The distribution of the 131 I-labeled compound at 5 min was evaluated in rat kidney as Percent of injected dose in the total organ
Type: ADME, organism-based
Conditions: in vivo
Summary of the method: as §2
In the case of COc1cc(CC(C)N(C)C(C)C)c(OC)cc1I (stereo not given), the Dose is reported as 1.5%.

Organism: Rattus norvegicus
Assay: The distribution of the 131 I-labeled compound at 30 min was evaluated in rat liver as Percent of injected dose per gram in the organ
Type: ADME, organism-based
Conditions: in vivo, 0.5 h
Summary of the method: as §2
COc1cc(CC(C)N(C)C(C)C)c(OC)cc1I (stereo not given) showed a Dose of 0.32%.

Organism: Rattus norvegicus
Assay: The distribution of the 131 I-labeled compound at 5 min was evaluated in rat brain as Percent of injected dose in the total organ
Type: ADME, organism-based
Conditions: in vivo
Summary of the method: as §2
With COc1cc(CC(C)N(C)C(C)C)c(OC)cc1I (stereo not given) the Dose was 0.23%.

Organism: Rattus norvegicus
Assay: The distribution of the 131 I-labeled compound at 5 min was evaluated in rat heart as Percent of injected dose in the total organ
Type: ADME, organism-based
Conditions: in vivo
Summary of the method: as §2
Work on COc1cc(CC(C)N(C)C(C)C)c(OC)cc1I (stereo not given) yielded a Dose of 0.39%.

Organism: Rattus norvegicus
Assay: The distribution of the 131 I-labeled compound at 5 min was evaluated in rat kidney as Percent of injected dose per gram in the organ
Type: ADME, organism-based
Conditions: in vivo
Summary of the method: as §2
For COc1cc(CC(C)N(C)C(C)C)c(OC)cc1I (stereo not given), the Dose was 0.53%.

Organism: Rattus norvegicus
Assay: The distribution of the 131 I-labeled compound at 5 min was evaluated in rat lung as Percent of injected dose per gram in the organ
Type: ADME, organism-based
Conditions: in vivo
Summary of the method: as §2
COc1cc(CC(C)N(C)C(C)C)c(OC)cc1I (stereo not given) showed a Dose of 0.53%.

Organism: Rattus norvegicus
Assay: The distribution of the 131 I-labeled compound at 30 min was evaluated in rat brain as Percent of injected dose in the total organ
Type: ADME, organism-based
Conditions: in vivo, 0.5 h
Summary of the method: as §2
Work on COc1cc(CC(C)N(C)C(C)C)c(OC)cc1I (stereo not given) yielded a Dose of 0.1%.
